Data as given in ChEMBL document CHEMBL4334552, “Discovery of BMS-986260, a Potent, Selective, and Orally Bioavailable TGFβR1 Inhibitor as an Immuno-oncology Agent” (ACS Med Chem Lett, 2020).

What was measured:
[1] = biological target: Voltage-gated inwardly rectifying potassium channel KCNH2 (Homo sapiens, UniProt Q12809); assay: Inhibition of human ERG by electrophysiology analysis
[2] = Cmax in Beagle dog at 5 mg/kg, po; type: ADME, organism-based, Canis lupus familiaris; set-up: dose 5 mg/kg, route oral; conditions: in vivo
Method in brief: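 Male Beagle dogs, n = 2, pretreated with pentagastrin. The po dose of 5 mg/kg was in 5% ethanol, 45% PEG400 and 50% 25 mM acetate buffer pH 4.0. The iv dose of 1 mg/kg was in 5:45:50 EtOH/PEG400/saline at 1 mL/kg.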

[3] = Tmax in Beagle dog at 5 mg/kg, po; type: ADME, organism-based, Canis lupus familiaris; conditions: in vivo
Method in brief: (§1)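 Male Beagle dogs (n = 2) were pretreated with pentagastrin and dosed iv at 1 mg/kg and po at 5 mg/kg. The oral vehicle was 5% ethanol, 45% PEG400 and 50% 25 mM acetate buffer pH 4.0. The iv vehicle was 5:45:50 EtOH/PEG400/saline at 1 mL/kg.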

Cytochrome P450 2C8 [4] = biological target: T1, Cytochrome P450 2C8 (Homo sapiens, UniProt P10632); assay: Inhibition of recombinant CYP2C8 (unknown origin); type: ADME
T1 sequence (P10632 whole entry): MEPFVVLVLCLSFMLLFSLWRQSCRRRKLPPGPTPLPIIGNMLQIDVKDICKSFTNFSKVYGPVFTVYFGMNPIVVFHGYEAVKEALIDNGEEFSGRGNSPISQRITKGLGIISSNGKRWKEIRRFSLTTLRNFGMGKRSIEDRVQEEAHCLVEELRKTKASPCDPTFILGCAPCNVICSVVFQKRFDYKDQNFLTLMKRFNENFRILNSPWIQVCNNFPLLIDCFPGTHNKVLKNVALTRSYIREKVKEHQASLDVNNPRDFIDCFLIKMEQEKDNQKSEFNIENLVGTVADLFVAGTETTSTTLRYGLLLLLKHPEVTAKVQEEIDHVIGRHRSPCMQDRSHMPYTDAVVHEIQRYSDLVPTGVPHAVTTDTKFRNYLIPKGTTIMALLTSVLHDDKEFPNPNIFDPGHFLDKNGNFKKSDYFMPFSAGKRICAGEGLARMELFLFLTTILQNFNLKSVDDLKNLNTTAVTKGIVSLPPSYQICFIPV

[5] = Half life in Balb/C mouse at 5 mg/kg, iv; type: ADME, organism-based; conditions: in vivo
Method in brief: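 Male Balb/C mice (n = 3) dosed iv at 5 mg/kg in the same PK study as a 10 mg/kg oral arm. Vehicle was 70% 25 mM acetate buffer pH 4.0, 5% ethanol, 25% PEG 400. Half-life was taken from the iv arm.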

Cytochrome P450 2C8 [6] = biological target: T1, Cytochrome P450 2C8; assay: Induction of recombinant CYP2C8 (unknown origin) up to 24 microM; type: ADME; conditions: recombinant enzyme
[7] = Protein binding in human serum assessed as unbound fraction; type: ADME, cell-free
[8] = MRT in Beagle dog at 1 mg/kg, iv; type: ADME, organism-based, Canis lupus familiaris; conditions: in vivo; method in brief: as §1
Cytochrome P450 2C19 = Cytochrome P450 2C19 (Homo sapiens, UniProt P33261); assay: Inhibition of recombinant CYP2C19 (unknown origin); type: ADME
[9] = Cardiovascular toxicity in rat assessed as valvulo-pathy at 1 mg/kg, po for 10 days; type: organism-based; conditions: in vivo, 240 h
Method in brief: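 Exploratory toxicology studies of 10 days with daily oral dosing in rats and dogs. Cardiovascular findings, including valvulopathy and aortic pathology, were assessed.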

[10] = Cmax in Sprague Dawley rat at 10 mg/kg, po; type: ADME, organism-based; set-up: dose 10 mg/kg, route oral; conditions: in vivo
Method in brief: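 Male Sprague–Dawley rats, n = 3, given 5 mg/kg iv or 10 mg/kg po as a PEG400 solution.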

[11] = Half life in Beagle dog at 1 mg/kg, iv; type: ADME, organism-based, Canis lupus familiaris; conditions: in vivo
Method in brief: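 Male Beagle dogs (n = 2) pretreated with pentagastrin were given 1 mg/kg iv in 5:45:50 EtOH/PEG400/saline at 1 mL/kg. A 5 mg/kg oral arm used 5% ethanol, 45% PEG400, 50% 25 mM acetate buffer pH 4.0. Half-life was from the iv arm.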

TGF-beta receptor type-1 = biological target: T2, TGF-beta receptor type-1 (Homo sapiens, UniProt P36897); assay: Inhibition of TGFbetaR1 in TGFbeta-stimulated human T cells assessed as reduction in SMAD3 phosphorylation preincubated for 1 hr followed by TGFbeta-stimulation for 90 mins by Alphalisa assay
T2 sequence (P36897 whole entry): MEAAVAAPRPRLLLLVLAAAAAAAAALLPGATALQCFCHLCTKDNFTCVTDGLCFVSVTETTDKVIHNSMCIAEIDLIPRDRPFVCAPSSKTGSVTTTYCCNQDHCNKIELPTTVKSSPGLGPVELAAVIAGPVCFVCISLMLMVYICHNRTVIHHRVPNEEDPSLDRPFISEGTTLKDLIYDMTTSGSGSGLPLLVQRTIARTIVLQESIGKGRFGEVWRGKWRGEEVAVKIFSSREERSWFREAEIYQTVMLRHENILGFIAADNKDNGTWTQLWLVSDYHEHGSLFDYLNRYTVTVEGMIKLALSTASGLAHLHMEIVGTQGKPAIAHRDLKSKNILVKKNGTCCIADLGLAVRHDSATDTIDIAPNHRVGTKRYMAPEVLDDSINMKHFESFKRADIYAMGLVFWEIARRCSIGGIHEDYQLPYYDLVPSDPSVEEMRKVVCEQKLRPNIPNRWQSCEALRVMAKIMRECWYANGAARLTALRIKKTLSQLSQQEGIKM

[12] = Cmax in Balb/C mouse at 10 mg/kg, po; type: ADME, organism-based; set-up: dose 10 mg/kg, route oral; conditions: in vivo
Method in brief: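 Male Balb/C mice, n = 3, dosed at 5 mg/kg iv or 10 mg/kg po. The vehicle was 70% 25 mM acetate buffer pH 4.0, 5% ethanol and 25% PEG 400.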

[13] = biological target: T3, Nuclear receptor subfamily 1 group I member 2 (Homo sapiens, UniProt O75469); assay: Activation of PXR (unknown origin)
T3 sequence (O75469 whole entry): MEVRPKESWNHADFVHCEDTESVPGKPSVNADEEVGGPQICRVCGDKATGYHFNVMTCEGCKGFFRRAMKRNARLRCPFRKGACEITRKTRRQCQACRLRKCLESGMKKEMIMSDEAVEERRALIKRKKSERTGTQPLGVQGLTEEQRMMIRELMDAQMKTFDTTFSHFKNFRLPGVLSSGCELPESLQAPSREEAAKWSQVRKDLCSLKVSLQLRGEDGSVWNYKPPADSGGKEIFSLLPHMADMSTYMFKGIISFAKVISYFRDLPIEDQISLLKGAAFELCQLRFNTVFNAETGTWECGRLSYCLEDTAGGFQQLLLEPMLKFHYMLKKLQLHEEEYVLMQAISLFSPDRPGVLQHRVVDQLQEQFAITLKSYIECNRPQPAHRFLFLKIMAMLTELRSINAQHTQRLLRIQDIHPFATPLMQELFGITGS

Chain of Cytochrome P450 2C19 (P33261 whole entry): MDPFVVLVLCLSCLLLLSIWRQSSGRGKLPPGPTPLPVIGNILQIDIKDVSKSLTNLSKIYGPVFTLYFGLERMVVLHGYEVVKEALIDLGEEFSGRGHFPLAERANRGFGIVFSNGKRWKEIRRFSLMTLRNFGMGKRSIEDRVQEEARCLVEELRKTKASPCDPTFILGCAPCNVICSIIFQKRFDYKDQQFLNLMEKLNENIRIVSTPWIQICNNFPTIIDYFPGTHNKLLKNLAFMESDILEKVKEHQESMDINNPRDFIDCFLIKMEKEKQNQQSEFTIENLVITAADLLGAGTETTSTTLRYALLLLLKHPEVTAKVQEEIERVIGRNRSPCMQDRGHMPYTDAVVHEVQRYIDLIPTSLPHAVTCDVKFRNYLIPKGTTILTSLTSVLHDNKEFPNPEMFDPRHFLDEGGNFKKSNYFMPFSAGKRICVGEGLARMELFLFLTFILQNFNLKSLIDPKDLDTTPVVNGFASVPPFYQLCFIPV
Chain of Voltage-gated inwardly rectifying potassium channel KCNH2 (Q12809 whole entry): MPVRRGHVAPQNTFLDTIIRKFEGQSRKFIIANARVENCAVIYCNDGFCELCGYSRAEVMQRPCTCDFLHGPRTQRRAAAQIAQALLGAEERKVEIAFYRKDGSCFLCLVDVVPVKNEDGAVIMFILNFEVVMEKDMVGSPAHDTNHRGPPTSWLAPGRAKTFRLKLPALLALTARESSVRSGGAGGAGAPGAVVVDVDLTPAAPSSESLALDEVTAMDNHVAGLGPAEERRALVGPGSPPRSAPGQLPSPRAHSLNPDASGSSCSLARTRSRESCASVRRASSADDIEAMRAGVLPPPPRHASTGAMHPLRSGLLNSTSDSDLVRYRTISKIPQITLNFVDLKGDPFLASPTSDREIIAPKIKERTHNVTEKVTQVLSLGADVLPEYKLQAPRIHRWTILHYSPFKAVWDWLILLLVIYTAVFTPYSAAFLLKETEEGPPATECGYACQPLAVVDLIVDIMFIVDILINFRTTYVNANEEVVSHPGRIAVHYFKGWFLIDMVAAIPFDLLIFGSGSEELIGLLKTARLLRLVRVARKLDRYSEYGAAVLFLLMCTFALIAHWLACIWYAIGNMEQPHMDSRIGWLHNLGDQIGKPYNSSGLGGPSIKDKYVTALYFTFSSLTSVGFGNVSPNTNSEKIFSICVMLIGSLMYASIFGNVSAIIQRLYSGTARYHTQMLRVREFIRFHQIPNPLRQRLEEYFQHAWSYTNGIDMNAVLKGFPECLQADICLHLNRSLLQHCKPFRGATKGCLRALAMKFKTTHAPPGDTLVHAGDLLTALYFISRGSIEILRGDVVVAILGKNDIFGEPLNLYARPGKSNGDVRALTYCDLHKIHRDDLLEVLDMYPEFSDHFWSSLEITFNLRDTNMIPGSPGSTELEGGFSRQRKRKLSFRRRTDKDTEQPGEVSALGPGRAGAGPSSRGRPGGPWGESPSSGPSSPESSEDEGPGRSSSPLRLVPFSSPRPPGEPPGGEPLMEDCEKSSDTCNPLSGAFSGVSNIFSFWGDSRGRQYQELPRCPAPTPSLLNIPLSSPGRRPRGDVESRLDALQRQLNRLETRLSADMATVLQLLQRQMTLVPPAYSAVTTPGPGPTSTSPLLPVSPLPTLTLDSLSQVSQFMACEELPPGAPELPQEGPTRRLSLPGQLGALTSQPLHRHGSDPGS

Cmax [2]: 11.2 µM | Tmax [3]: 0.67 h | IC50 (Cytochrome P450 2C8 [4]): > 20 µM | half-life [5]: 9.1 h | Activity (Cytochrome P450 2C8 [6]): Not Active | fraction unbound [7]: 0.1 | MRT [8]: 3.1 h | IC50 (Cytochrome P450 2C19): > 20 µM | Cmax [10]: 12.7 µM | half-life [11]: 5 h | IC50 (TGF-beta receptor type-1): 0.15 µM | Cmax [12]: 16 µM | EC50 [13]: > 24 µM
Structure (SMILES): N#Cc1cnc2ccc(-c3c(-c4ccc(F)c(Cl)c4)ncn3CCO)nn12
IC50 [1]: > 10 µM | Activity [9]: Toxic
